Measured values as given in ChEMBL document CHEMBL1773050, “Identification of inhibitors that block vaccinia virus infection by targeting the DNA synthesis processivity factor D4” (J Med Chem, 2011).
Converted amounts (≈) assume the structure as drawn.

Biological target: Uracil-DNA glycosylase (Vaccinia virus (strain Western Reserve) (VACV) (Vaccinia virus (strainWR)), UniProt P04303)
Test: Inhibition of Vaccinia virus WR strain processivity factor D4 interaction with A20 protein assessed as inhibition of E9 DNA polymerase-mediated DIG-dUTP incorporation into DNA strand by rapid plate assay
Set-up: species or system Orthopoxvirus vaccinia
Conditions: not given
Procedure, shortened: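 Annealed biotinylated primer/100-bp template was coated on streptavidin plates. Compounds were 2-fold serial dilutions in DMSO. After 37 °C for 30 min, DIG-ELISA was read at 405 nm and normalised to DMSO and EDTA controls. Triplicates were used across at least three experiments.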

SMILES | IC50 [µM]
COc1ccc(N2CCN(Cc3nc4c(c(=O)[nH]c(=O)n4C)n3Cc3ccc(Cl)cc3)CC2)cc1 | > 200
COc1ccc(/C=C/c2nc(-c3ccccc3O)n(-c3ccccc3)n2)cc1OC | > 200
COc1ccc(Nc2c(-c3cc(Br)ccc3O)nc3ncccn23)cc1OC | 200
CN(C)c1ccc(NC(=O)CSc2nc(-c3ccco3)cc(C(F)(F)F)n2)cc1 | 140
Cc1cc2n(n1)C(c1cc(C(C)(C)C)c(O)cc1O)Nc1ccccc1-2 (centres undefined) | 138
COc1cc(NC(=O)c2cccc3c2C(=O)N(C2CCCCC2)C3)cc(OC)c1OC | > 200
Cc1ccccc1Nc1c(-c2ccc(Br)cc2O)nc2sccn12 | > 200
COc1ccc(Nc2cc(C(=O)NCCCN3CCN(c4ccccc4F)CC3)c3ccccc3n2)c(OC)c1 | > 200
OC1COc2ccc(-c3cc(-c4ccc(F)cc4)c4c(n3)-c3cc(Cl)ccc3OC4)cc2N1 (centres undefined) | > 200
CCOC(=O)c1cnc2c(ccc3ccccc32)c1Nc1ccc(N(C)C)cc1 | 139
Oc1ccc(NCc2ccccc2OCc2ccccc2)cc1 | 5.1
COC(=O)CC1Oc2ccc(C)cc2-n2cc(-c3ccc(F)cc3)nc21 (centres undefined) | > 200
Cn1c(=O)n(C)c2cc(NS(=O)(=O)c3ccc(C(C)(C)C)cc3)c(NCc3ccccc3)cc21 | 132
C=C(Cn1cc(C(=O)c2ccc(CC)cc2)c(=O)c2ccccc21)Nc1ccc(OC)c(OC)c1 | > 200

Test system: BSC-1
Test: Cytotoxicity against african green monkey BSC1 cells infected with Vaccinia virus assessed as lactate dehydrogenase release after 20 hrs by microplate reader
Type: cell-based
Conditions: chlorocebus aethiops, bsc-1, 20 h
Procedure, shortened: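 BSC-1 cells, seeded at 1 × 10^4 cells/well for 24 h, then received inhibitors at 2-fold serial dilutions in fresh medium with 1% DMSO for 20 h. LDH release into the medium was read at 492 nm after 30 min with reaction mixture in the dark. 2% Triton X-100 gave maximal release and 1% DMSO served as baseline. Triplicates were used, with three independent repeats, giving CC50.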

SMILES | CC50 [µM]
COc1ccc(N2CCN(Cc3nc4c(c(=O)[nH]c(=O)n4C)n3Cc3ccc(Cl)cc3)CC2)cc1 | 92.8
COc1ccc(/C=C/c2nc(-c3ccccc3O)n(-c3ccccc3)n2)cc1OC | 107
COc1ccc(Nc2c(-c3cc(Br)ccc3O)nc3ncccn23)cc1OC | > 200
CN(C)c1ccc(NC(=O)CSc2nc(-c3ccco3)cc(C(F)(F)F)n2)cc1 | 57.2
Cc1cc2n(n1)C(c1cc(C(C)(C)C)c(O)cc1O)Nc1ccccc1-2 (centres undefined) | 92.8
COc1cc(NC(=O)c2cccc3c2C(=O)N(C2CCCCC2)C3)cc(OC)c1OC | > 200
Cc1ccccc1Nc1c(-c2ccc(Br)cc2O)nc2sccn12 | 142
COc1ccc(Nc2cc(C(=O)NCCCN3CCN(c4ccccc4F)CC3)c3ccccc3n2)c(OC)c1 | > 200
OC1COc2ccc(-c3cc(-c4ccc(F)cc4)c4c(n3)-c3cc(Cl)ccc3OC4)cc2N1 (centres undefined) | > 200
CCOC(=O)c1cnc2c(ccc3ccccc32)c1Nc1ccc(N(C)C)cc1 | > 200
Oc1ccc(NCc2ccccc2OCc2ccccc2)cc1 | 175
COC(=O)CC1Oc2ccc(C)cc2-n2cc(-c3ccc(F)cc3)nc21 (centres undefined) | 84.1
Cn1c(=O)n(C)c2cc(NS(=O)(=O)c3ccc(C(C)(C)C)cc3)c(NCc3ccccc3)cc21 | > 200
C=C(Cn1cc(C(=O)c2ccc(CC)cc2)c(=O)c2ccccc21)Nc1ccc(OC)c(OC)c1 | 52.9

Biological target: Uracil-DNA glycosylase (Vaccinia virus (strain Western Reserve) (VACV) (Vaccinia virus (strainWR))) (UniProt P04303)
Test: Binding affinity at Vaccinia virus WR strain D4 assessed as change in unfolding transition temperature at 50 uM by thermofluor method
Conditions: not given
Procedure, shortened: (§1)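 Native D4 at 4 μM, His-tag removed and dialysed into buffer, was tested with or without 50 μM compound (final, 1% DMSO). Buffer was 25 mM Tris pH 7.2, 0.15 M NaCl, 5 mM ZnCl2, with Sypro Orange. Fluorescence was read from 25 to 80 °C at 1 °C/min. Tm is the unfolding midpoint, and ΔTm is Tm minus the DMSO mock. At least three independent experiments were run.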

SMILES | ΔTm [°C]
COc1ccc(N2CCN(Cc3nc4c(c(=O)[nH]c(=O)n4C)n3Cc3ccc(Cl)cc3)CC2)cc1 | -2.5
COc1ccc(/C=C/c2nc(-c3ccccc3O)n(-c3ccccc3)n2)cc1OC | -3.7
COc1ccc(Nc2c(-c3cc(Br)ccc3O)nc3ncccn23)cc1OC | -0.1
CN(C)c1ccc(NC(=O)CSc2nc(-c3ccco3)cc(C(F)(F)F)n2)cc1 | -1.7
Cc1cc2n(n1)C(c1cc(C(C)(C)C)c(O)cc1O)Nc1ccccc1-2 (centres undefined) | 4.9
COc1cc(NC(=O)c2cccc3c2C(=O)N(C2CCCCC2)C3)cc(OC)c1OC | -4.9
Cc1ccccc1Nc1c(-c2ccc(Br)cc2O)nc2sccn12 | -1.9
COc1ccc(Nc2cc(C(=O)NCCCN3CCN(c4ccccc4F)CC3)c3ccccc3n2)c(OC)c1 | -3.6
OC1COc2ccc(-c3cc(-c4ccc(F)cc4)c4c(n3)-c3cc(Cl)ccc3OC4)cc2N1 (centres undefined) | -3.5
CCOC(=O)c1cnc2c(ccc3ccccc32)c1Nc1ccc(N(C)C)cc1 | -1.5
Oc1ccc(NCc2ccccc2OCc2ccccc2)cc1 | 14.9
COC(=O)CC1Oc2ccc(C)cc2-n2cc(-c3ccc(F)cc3)nc21 (centres undefined) | -6.6
Cn1c(=O)n(C)c2cc(NS(=O)(=O)c3ccc(C(C)(C)C)cc3)c(NCc3ccccc3)cc21 | 10
C=C(Cn1cc(C(=O)c2ccc(CC)cc2)c(=O)c2ccccc21)Nc1ccc(OC)c(OC)c1 | -3.2

Test system: not listed separately
Test: Solubility of the compound in phosphate buffer by chemiluminescence of total nitrogen contents
Type: physicochemical
Conditions: buffer

SMILES | solubility [µg/mL]
Cc1cc2n(n1)C(c1cc(C(C)(C)C)c(O)cc1O)Nc1ccccc1-2 (centres undefined) | 19.1 (≈ 54.7 µM)
Oc1ccc(NCc2ccccc2OCc2ccccc2)cc1 | 1.1 (≈ 3.6 µM)
Cn1c(=O)n(C)c2cc(NS(=O)(=O)c3ccc(C(C)(C)C)cc3)c(NCc3ccccc3)cc21 | 0.9 (≈ 1.88 µM)

Test system: Vaccinia virus
Test: Antiviral activity against Vaccinia virus infected in BSC-1 cells by plaque reduction assay
Type: functional, organism-based
Conditions: Orthopoxvirus vaccinia

SMILES | EC50 [µM]
COc1ccc(N2CCN(Cc3nc4c(c(=O)[nH]c(=O)n4C)n3Cc3ccc(Cl)cc3)CC2)cc1 | > 200
COc1ccc(/C=C/c2nc(-c3ccccc3O)n(-c3ccccc3)n2)cc1OC | > 200
COc1ccc(Nc2c(-c3cc(Br)ccc3O)nc3ncccn23)cc1OC | 67.6
CN(C)c1ccc(NC(=O)CSc2nc(-c3ccco3)cc(C(F)(F)F)n2)cc1 | > 200
Cc1cc2n(n1)C(c1cc(C(C)(C)C)c(O)cc1O)Nc1ccccc1-2 (centres undefined) | 21.5
COc1cc(NC(=O)c2cccc3c2C(=O)N(C2CCCCC2)C3)cc(OC)c1OC | > 200
Cc1ccccc1Nc1c(-c2ccc(Br)cc2O)nc2sccn12 | > 200
COc1ccc(Nc2cc(C(=O)NCCCN3CCN(c4ccccc4F)CC3)c3ccccc3n2)c(OC)c1 | 25.8
OC1COc2ccc(-c3cc(-c4ccc(F)cc4)c4c(n3)-c3cc(Cl)ccc3OC4)cc2N1 (centres undefined) | 74.6
Oc1ccc(NCc2ccccc2OCc2ccccc2)cc1 | 7.1
COC(=O)CC1Oc2ccc(C)cc2-n2cc(-c3ccc(F)cc3)nc21 (centres undefined) | > 200
Cn1c(=O)n(C)c2cc(NS(=O)(=O)c3ccc(C(C)(C)C)cc3)c(NCc3ccccc3)cc21 | 18.8
C=C(Cn1cc(C(=O)c2ccc(CC)cc2)c(=O)c2ccccc21)Nc1ccc(OC)c(OC)c1 | > 200

Test system: not listed separately
Test: Selectivity index, CC50 for African green monkey BSC-1 cells to EC50 for Vaccinia virus
Type: toxicity, cell-based
Conditions: read-out: Ratio CC50/EC50

SMILES | selectivity ratio
COc1ccc(N2CCN(Cc3nc4c(c(=O)[nH]c(=O)n4C)n3Cc3ccc(Cl)cc3)CC2)cc1 | 0.4
COc1ccc(/C=C/c2nc(-c3ccccc3O)n(-c3ccccc3)n2)cc1OC | 0.5
COc1ccc(Nc2c(-c3cc(Br)ccc3O)nc3ncccn23)cc1OC | 3
CN(C)c1ccc(NC(=O)CSc2nc(-c3ccco3)cc(C(F)(F)F)n2)cc1 | 4
Cc1cc2n(n1)C(c1cc(C(C)(C)C)c(O)cc1O)Nc1ccccc1-2 (centres undefined) | 4
Cc1ccccc1Nc1c(-c2ccc(Br)cc2O)nc2sccn12 | 9
COc1ccc(Nc2cc(C(=O)NCCCN3CCN(c4ccccc4F)CC3)c3ccccc3n2)c(OC)c1 | 8
OC1COc2ccc(-c3cc(-c4ccc(F)cc4)c4c(n3)-c3cc(Cl)ccc3OC4)cc2N1 (centres undefined) | 3
Oc1ccc(NCc2ccccc2OCc2ccccc2)cc1 | 25
COC(=O)CC1Oc2ccc(C)cc2-n2cc(-c3ccc(F)cc3)nc21 (centres undefined) | 0.4
Cn1c(=O)n(C)c2cc(NS(=O)(=O)c3ccc(C(C)(C)C)cc3)c(NCc3ccccc3)cc21 | > 10
C=C(Cn1cc(C(=O)c2ccc(CC)cc2)c(=O)c2ccccc21)Nc1ccc(OC)c(OC)c1 | 0.3

Biological target: Uracil-DNA glycosylase (Vaccinia virus (strain Western Reserve) (VACV) (Vaccinia virus (strainWR))) (UniProt P04303)
Test: Binding affinity at Vaccinia virus WR strain D4 assessed as melting temperature at 50 uM by thermofluor method
Conditions: not given
Procedure, shortened: as §1

SMILES | Tm [°C]
COc1ccc(N2CCN(Cc3nc4c(c(=O)[nH]c(=O)n4C)n3Cc3ccc(Cl)cc3)CC2)cc1 | 35.9
COc1ccc(/C=C/c2nc(-c3ccccc3O)n(-c3ccccc3)n2)cc1OC | 34.7
COc1ccc(Nc2c(-c3cc(Br)ccc3O)nc3ncccn23)cc1OC | 38.3
CN(C)c1ccc(NC(=O)CSc2nc(-c3ccco3)cc(C(F)(F)F)n2)cc1 | 35.1
Cc1cc2n(n1)C(c1cc(C(C)(C)C)c(O)cc1O)Nc1ccccc1-2 (centres undefined) | 44.3
COc1cc(NC(=O)c2cccc3c2C(=O)N(C2CCCCC2)C3)cc(OC)c1OC | 33.2
Cc1ccccc1Nc1c(-c2ccc(Br)cc2O)nc2sccn12 | 36.5
COc1ccc(Nc2cc(C(=O)NCCCN3CCN(c4ccccc4F)CC3)c3ccccc3n2)c(OC)c1 | 34.8
OC1COc2ccc(-c3cc(-c4ccc(F)cc4)c4c(n3)-c3cc(Cl)ccc3OC4)cc2N1 (centres undefined) | 34.9
CCOC(=O)c1cnc2c(ccc3ccccc32)c1Nc1ccc(N(C)C)cc1 | 36.3
Oc1ccc(NCc2ccccc2OCc2ccccc2)cc1 | 53.3
COC(=O)CC1Oc2ccc(C)cc2-n2cc(-c3ccc(F)cc3)nc21 (centres undefined) | 32.2
Cn1c(=O)n(C)c2cc(NS(=O)(=O)c3ccc(C(C)(C)C)cc3)c(NCc3ccccc3)cc21 | 48.4
C=C(Cn1cc(C(=O)c2ccc(CC)cc2)c(=O)c2ccccc21)Nc1ccc(OC)c(OC)c1 | 35.4
